# Source: PubChem
# Only some compounds are listed: those with a hit (about 12% of all), similar ones and a draw of the others.
# MT stabilizer: microtubule stabilization, imaging screen. % tubulin-high responders, % at 10 µM. hit rate 0.83% among 200,000. AID 2205. HeLa tubulin immunostaining HCS, 24 h; share of cells brighter than vehicle mean+2SD;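 active = plate Z-score above 3 for both tubulin-high and condensed-nucleus cell shares, with cell loss under 80%, at 10 µM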;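 also: anti alpha tubulin signal scored within the nucleus-defined area of each cell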
# CHOP inh: CHOP inhibition in unfolded protein response | CHO-K1 CHOP-promoter luciferase, tunicamycin-induced, 15-18 h | inhibition, % at 10 µM | hit rate 3.8% among 220,000 | AID 2732;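 active = compounds that reduced the stress-induced luciferase reporter signal by more than about 70% of percent inhibition, limit read from the data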;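 also: 0% = tunicamycin plus vehicle and 100% = wells without tunicamycin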
# b-catenin transl: beta-catenin nuclear translocation modulation. HeLa beta-catenin nuclear translocation, immunofluorescence imaging. nuclear translocation activity, % at 5 µM. hit rate 0.3% among 190,000;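 active = nuclear translocation activity above 50% at 5 µM, with a well cell count of 50 or more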;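 also: per-cell ratio of nuclear to cytoplasmic median beta-catenin stain intensity; plate controls were DMSO negative control for no effect and GSK-3 inhibitor IX positive control for full effect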
#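 Signal – beta-catenin immunofluorescence imaging with DAPI · Test system – human HeLa cell line · Dosing – 5 µM primary single dose, 0.1% DMSO, 0.02–20 µM confirmation series · Measure – % activation, nuclear-to-cytoplasmic median beta-catenin signal ratio per cell · Incubation – 24 h compound exposure at 37°C, 5% CO2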
# L major viab: Leishmania major promastigote growth inhibition; Leishmania major promastigotes, resazurin fluorescence viability; inhibition, % at 10 µM; hit rate 9% among 200,000; in the data active = inhibition above about 50%;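 also: promastigotes grown with compound for 44 hours at 28 °C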
# Dynein cargo inh: blocks dynein driven cargo transport along microtubules; 3617.4 mouse cells, GR-EGFP nuclear translocation imaging; test concentration mostly 20 µM; stimulated with dexamethasone, 1 µM; hits give low values; z-score, hits read low; hit rate 0.47% among 220,000;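 active = plate z-score of nuclear minus cytoplasmic receptor signal below a set negative limit, without overly bright fluorescence or cell loss, cut at about -3.5 in these data, passing the limit was not always enough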;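 also: z-score of nuclear minus cytoplasmic ring GR-EGFP intensity difference per well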
#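 medium = tetracycline-free induction medium containing charcoal-stripped FBS | also added = 1.0 µM final dexamethasone stimulus | schedule = 48 h induction, 1 h compound, 30 min dex at 37 °C | technique = fixed, Hoechst-stained cells imaged at 10x for EGFP | measure = GR-EGFP nuclear translocation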
# Autophagy HCS: modulators of autophagy | hit rate 0.98% among 190,000 | MEF GFP-LC3 puncta imaging; test concentration mostly 10 µM | calls only at 10 µM (by protocol);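 active = percentage of spot-positive cells more than 3 SD above its plate mean, without a fluorescence outlier flag or 80% toxicity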;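 also: spot-positive cell cutoff set from DMSO-treated cells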
# Active calls of the source: *; i = inactive; x = no result given; + = active, no number.
SMILES,MT stabilizer,CHOP inh,b-catenin transl,L major viab,Dynein cargo inh,Autophagy HCS
Cn1ccnc1SCC(=O)Nc1ccc2c(c1)OC(F)(F)O2,1,-24,-1,-5,-0.96,i
COc1cccc(CN2CCNC(=O)C2CC(=O)NCCn2ccc3ccccc32)c1OC (centres undefined),2,2,0,-9,-0.85,i
CN(CC(=O)N1CCc2ccccc21)S(=O)(=O)c1ccc(Br)s1,1,4,x,-1,0.12,i
Cc1cccc(C(=O)N2CCN(C(=O)c3cccc(C)c3)C(C)C2)c1 (centres undefined),4,23,x,-6,1.4,+
O=C(/C=C/c1ccco1)NC(=S)NNC(=O)c1ccco1,3,29,0,94*,-1.3,i
CCS(=O)(=O)N1CCN(c2ccc(C(=O)N3CCOCC3)cc2[N+](=O)[O-])CC1,x,0,-1,x,0.35,x
CCOc1ccc(C(=O)Nc2ccc(-c3cc4ccccc4oc3=O)c(C)c2)cc1[N+](=O)[O-],6,23,-1,56*,-0.55,i
Cc1ccccc1-c1ncc(CN2CCN(C3CCCCC3)C(CCO)C2)cn1 (centres undefined),1,-5,0,56*,0.23,i
NC(=O)C1CCN(C(=O)c2ccco2)CC1,3,-15,-1,-5,0.18,i
Cc1nn(CCCC(=O)Nc2c(F)cc(F)cc2Br)c(C)c1[N+](=O)[O-],2,-14,0,8,0.52,i
Cc1ccc(Nc2c(-c3ccc(N4CCOCC4)cc3)nc3ncccn23)cc1C,4,4,-2,25,-0.77,i
CCOC(=O)c1c(C)[nH]c(C(=O)COC(=O)C(C)Oc2ccc(Cl)cc2Cl)c1C (centres undefined),2,75*,4,-5,-0.94,i
Cc1ccc(N2C(=O)CSC2c2cccnc2)cc1F (centres undefined),4,4,-2,13,0.74,i
Cc1ccc(Nc2nc(N)c(C#N)c(CC#N)c2C#N)cc1,4,14,-2,5,1,i
CCN(C(=O)C(C)Cl)c1ccccc1 (centres undefined),2,0,-3,-6,-0.35,i
CC(=O)c1ccc(N2CCN(C(=O)Nc3cccc(F)c3)CC2)cc1,5,9,0,37,0.51,i
O=C(O)COc1ccccc1/C=N/NC(=O)c1cccc(S(=O)(=O)N2CCOCC2)c1,3,12,6,-1,0.21,i
CC(CN1CCN(C)CC1)OC(=O)c1ccc(F)cc1 (centres undefined),1,2,-1,7,-0.54,i
COc1cc(Nc2c3c(nc4ccccc24)CCCC3)cc(OC)c1OC,6,-19,0,66*,-1.3,i
Cc1cc(CC(C)C)n(-c2nc3ccccc3c(=O)n2OCc2ccccc2)n1,2,74*,-3,16,0.8,i
CC1CCN(CC(=O)Nc2cccc(Cl)c2)CC1,5,25,-5,5,-0.95,i
COCCNC(=O)/C(C#N)=C/C=C/c1ccccc1,5,3,5,2,-1.2,i
COc1ccc(Cn2c(=O)c3[nH]cnc3n(-c3ccc(C)cc3)c2=O)cc1,x,0,0,x,0.3,x
O=S(=O)(Nc1nc2ccccc2nc1N1CCc2ccccc2C1)c1ccc(Cl)cc1,4,59,-2,57*,0.86,i
c1ccc(-c2ccccc2OCCCCN2CCCCC2)cc1,4,4,-2,95*,-0.24,i
SMILES,MT stabilizer,CHOP inh,b-catenin transl,L major viab,Dynein cargo inh,Autophagy HCS
Cc1ccc(C(OC(=O)c2ccco2)C(=O)NCc2cccs2)cc1 (centres undefined),3,-34,-1,56*,1,i
COc1ccc(CCN(CC(=O)NC(C)(C)C)C(=O)Cn2nnc(-c3ccc(C)o3)n2)cc1OC,2,5,2,-9,0.049,i
CN1C[C@@H]2C(c3ccc(Cl)nc3)C3(c4ccccc4)CC2(C3)[C@H]1c1ccccc1 (some centres undefined),x,14,-1,x,1.7,x
C=CCCCCCCCCc1nc(=S)[nH][nH]1,1,40,-8,53*,-0.84,i
O=C(Nc1ccccc1)C1=C[C@@H](c2ccc(Br)cc2)C[C@@H](OCc2ccc(CO)cc2)O1,2,-14,2,56*,-0.19,i
COc1cc2nc(CN(C)Cc3nc4ccccc4c(=O)[nH]3)[nH]c(=O)c2cc1OC,2,-19,2,-19,0.31,i
O=C(NCc1cccnc1)c1cc(Sc2ccccc2Cl)nc2ccccc12,4,13,1,78*,-0.085,i
Cc1ccc(-n2nc3c(c2NC(=O)/C=C\c2ccc4c(c2)OCO4)CSC3)cc1,4,26,3,93*,-0.47,i
CCOC(=O)/C=c1\s/c(=C\c2c(OC)ccc3ccccc23)c(=O)n1CC(=O)NCC1CCCO1 (centres undefined),14,-44,190*,38,-0.8,i
CCOc1ccccc1NC(=O)CN(c1ccc(OC)cc1)S(=O)(=O)c1c(C)noc1C,17*,x,2,31,0.48,+
CCc1ccc(NC(=O)N(CCCN2CCOCC2)C(C)c2cc3cccc(OC)c3o2)cc1 (centres undefined),4,14,0,54*,1.4,i
CCCNc1cc(=S)nc(N)[nH]1,x,1,-1,x,-0.39,x
Cc1c(C(=O)NC2CC2)oc2ccc(S(=O)(=O)N3CCCCCC3)cc12,x,26,1,x,x,x
Cc1ccc(SCc2cn3cccnc3n2)cc1,2,-5,-4,-8,0.78,i
CCOc1ccccc1N(C(=O)c1snc(C(N)=O)c1N)C(C(=O)NCCC(C)C)c1ccco1 (centres undefined),2,31,-2,21,0.73,i
COc1ccc(OC)c(C2C3CN(C(C)C)CC=C3C(C#N)=C(N)C2(C#N)C#N)c1 (centres undefined),3,-30,6,5,-2.3,+
CC(=O)c1ccc(Oc2ccc(C(=O)c3ccc(C)c(C)c3)cc2[N+](=O)[O-])cc1,4,54,-2,12,3,i
CCC(CC)NC(=O)Cc1ccc(F)cc1,2,0,-1,-3,-0.66,i
CCCCC(=O)NC(NC(=S)N1CCCCCC1)C(Cl)(Cl)Cl (centres undefined),2,4,-4,7,-0.45,i
Cc1cc(C)cc(N(C(=O)CNS(=O)(=O)c2ccccc2)C(C(=O)NCc2ccccc2)c2ccc(C)o2)c1 (centres undefined),3,51,-1,55*,-0.82,i
